Data on 26 compounds can be found in ChEMBL document CHEMBL1149716, “Synthesis and antidiabetic activity of 2,5-disubstituted-3-imidazol-2-yl-pyrrolo[2,3-b]pyridines and thieno[2,3-b]pyridines” (2007).

Assay [1] in a line: Insulinotropic activity in rat RIN5F cells assessed as glucose dependent insulin secretion per ug of total protein at 0.1 uM. Type of assay: functional. The essentials: (§1)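 RIN5F cells seeded at 0.2×10^6 per well and grown overnight to 80% confluence. Preincubated 40 min in Krebs-Ringer Hepes buffer (1.1 mM glucose, 0.5% BSA, pH 7.4). Then exposed 30 min at 37 °C to compound with 16.7 mM glucose. Supernatant insulin by rat insulin ELISA, normalized to total protein (pg/μg/h). n = 3, mean ± SD.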

Assay [2] in a line: Insulinotropic activity in rat RIN5F cells assessed as glucose dependent insulin secretion per ug of total protein at 1 uM. Type of assay: functional. The essentials: as §1
Assay [3] is described as follows: Insulinotropic activity in rat RIN5F cells assessed as glucose dependent insulin secretion per ug of total protein at 10 uM. Type of assay: functional. In outline: as §1
The test system of assay [4] is Mus musculus. The experiment in a line: Antidiabetic activity in ip dosed overnight fasted C57BL/6J mouse assessed as serum insulin level by ELISA. Type of assay: functional, organism-based. The essentials:
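Male C57BL/6J mice (8–12 weeks, 25–30 g), randomized into groups of n = 6 by fed glucose and fasted overnight. Single ip dose of 1, 10 or 100 μM/kg/10 mL, suspended in normal saline (saline vehicle control). Retro-orbital blood taken under light ether at 30 min. Serum stored at -70 °C, then assayed by rat/mouse insulin ELISA. Mean ± SEM.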

Assay [5] deals with Mus musculus. The assay can be described thus: Antidiabetic activity in overnight fasted C57BL/6J mouse assessed as reduction in serum glucose level at 1 uM to 100 uM, ip after 120 mins. Format: functional, organism-based. The essentials:
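Male C57BL/6J mice (8–12 weeks, 25–30 g), n = 6 per group, fasted overnight. Single ip dose of 1, 10 or 100 μM/kg/10 mL in saline (saline vehicle control). Retro-orbital blood under light ether at 0, 30, 60 and 120 min. Serum glucose by GOD/POD method, duplicate samples. Baseline-corrected curves and 0–120 min AUC; mean ± SEM.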

A short description of assay [6]: Insulinotropic activity in rat RIN5F cells assessed as insulin secretion per ug of total protein at 10 uM. Format: functional. In outline: (§2)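 RIN5F cells seeded at 0.2×10^6 per well, grown overnight to 80% confluence, then preincubated 40 min in Krebs-Ringer Hepes buffer (1.1 mM glucose, 0.5% BSA, pH 7.4). Incubated 30 min at 37 °C with compound in the absence of glucose (0 mM). Secreted insulin by rat insulin ELISA, normalized to total protein (pg/μg/h). n = 3, mean ± SD.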

The nature of assay [7]: Insulinotropic activity in rat RIN5F cells assessed as insulin secretion per ug of total protein at 0.1 uM. Format: functional. In outline:
as §2

Assay [8] can be described thus: Insulinotropic activity in rat RIN5F cells assessed as insulin secretion per ug of total protein at 1 uM. Type of assay: functional. The essentials: as §2
Assay [9] relates to Mus musculus. The assay can be described thus: Antidiabetic activity in overnight fasted C57BL/6J mouse assessed as reduction in serum glucose level at 1 uM to 100 uM, ip after 30 mins. Type of assay: functional, organism-based. The essentials:
(§3)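 Male C57BL/6J mice (8–12 weeks, 25–30 g, bred in-house) randomized into groups (n = 6) by fed glucose, fasted overnight with water ad libitum. Compounds suspended in normal saline given ip at 1, 10 and 100 μM/kg/10 mL right after 0 min bleed. Retro-orbital blood under light ether at 0, 30, 60, 120 min; serum glucose by GOD/POD method, duplicate samples; mean ± SEM.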

Assay [10] relates to Mus musculus. The experiment in a line: Antidiabetic activity in overnight fasted C57BL/6J mouse assessed as reduction in serum glucose level at 1 uM to 100 uM, ip after 60 mins. Format: functional, organism-based. The essentials:
as §3

Calls of active or inactive are those of the source. No cut-off for these calls is given here.

With `c1ccc(-c2[nH]c3ncccc3c2C2=NCCN2)cc1`, the Activity turned out to be 14.1 pg/h in assay [1], 18.1 pg/µg/h in assay [2] and 32.5 pg/h in assay [3].

Regarding `CCc1[nH]c2ncccc2c1C1=NCCN1`, the Activity in assay [1] worked out at 13.3 pg/h; in [2] it was 16.4 pg/µg/h; in [3] it was 29.1 pg/h.

Take `CCc1[nH]c2ncc(Cl)cc2c1C1=NCCN1`: the Activity in assay [1] came to 18.9 pg/h; in [2], 26.1 pg/µg/h; in assay [3], 39.9 pg/h.

On to `Cc1[nH]c2ncccc2c1C1=NCCN1`, for which the values for the Activity in [1], in [2] and in assay [3] were 14.9 pg/h, 18 pg/µg/h and 32.4 pg/h, respectively.

For the compound `Clc1cnc2[nH]c(C3CCCCC3)c(C3=NCCN3)c2c1`, the Activity is 12.6 pg/h in assay [1], 15 pg/µg/h in assay [2] and 28.9 pg/h in [3].

Consider `CCc1sc2ncccc2c1C1=NCCN1`, for which the results for the Activity in assay [1], in assay [2] and in [3] were 13 pg/h, 15.5 pg/µg/h and 29.1 pg/h, respectively.

Consider `c1ccc(Cc2[nH]c3ncccc3c2C2=NCCN2)cc1`, for which the Activity in assay [1] was 14.8 pg/h; in assay [2], 18.2 pg/µg/h; in assay [3], 32.6 pg/h.

As for `c1cnc2sc(C3CCCCC3)c(C3=NCCN3)c2c1`, the Activity in [1] amounted to 12.6 pg/h; in assay [2] it was 14.7 pg/µg/h; in assay [3], 28.1 pg/h.

Regarding `Clc1cnc2scc(C3=NCCN3)c2c1`, the Activity stood at 12.6 pg/h in [1], 15 pg/µg/h in assay [2] and 29 pg/h in assay [3].

For the compound `c1cnc2scc(C3=NCCN3)c2c1`, the Activity in assay [1] stood at 12.2 pg/h; in assay [2], 14.2 pg/µg/h; in [3], 28.2 pg/h.

As for `Cc1[nH]c2ncc(Cl)cc2c1C1=NCCN1`, the Activity was 19.3 pg/h in [1], 27.7 pg/µg/h in assay [2], “Dose-dependent effect” with Mus musculus [4] and 41.7 pg/h in [3]. Besides, the result in the assay with Mus musculus [5] was Active.

Regarding `Clc1cnc2sc(C3CCCCC3)c(C3=NCCN3)c2c1`, the Activity in assay [1] was 12.9 pg/h; in assay [2], 15.1 pg/µg/h; in assay [3] it was 28.7 pg/h.

For the compound `Clc1cnc2[nH]cc(C3=NCCN3)c2c1`, the Activity was 12.4 pg/h in assay [1], 15.2 pg/µg/h in assay [2] and 29.6 pg/h in assay [3].

Turning to `c1ccc(-c2sc3ncccc3c2C2=NCCN2)cc1`, the Activity is 14.7 pg/h in assay [1], 18 pg/µg/h in assay [2] and 31.9 pg/h in assay [3].

Take `c1cnc2[nH]c(C3CCCCC3)c(C3=NCCN3)c2c1`: the Activity in assay [1] is 12.4 pg/h; in [2], 14.3 pg/µg/h; in assay [3], 28 pg/h.

With `Cc1sc2ncc(Cl)cc2c1C1=NCCN1`, the Activity in assay [1] is 19.2 pg/h; in [2], 27.5 pg/µg/h; in the assay with Mus musculus [4], “Dose-dependent effect”; in [3], 41.5 pg/h. Besides, the outcome in the assay with Mus musculus [5] was Active.

For the compound `Clc1cnc2[nH]c(Cc3ccccc3)c(C3=NCCN3)c2c1`, the Activity in assay [1] is 14.4 pg/h; in [2], 18.3 pg/µg/h; in [3], 31.9 pg/h.

Turning to `Clc1cnc2sc(-c3ccccc3)c(C3=NCCN3)c2c1`, the Activity in [1] came to 18 pg/h; in assay [2] it was 25.4 pg/µg/h; in assay [3] it was 39 pg/h.

As for `CCCCNC(=O)NS(=O)(=O)c1ccc(C)cc1` [TOLBUTAMIDE], the Activity in assay [1] was 20 pg/h; in [6], 34.4 pg/h; in assay [7], 19.7 pg/h; in [3], 35.2 pg/h; in assay [8], 20.7 pg/h.

For `Cc1[nH]c2ccc(Cl)cc2c1C1=NCCN1`, the results for the Activity in [1], in assay [2] and in assay [3] were 16.3 pg/h, 22.4 pg/µg/h and 36.5 pg/h, respectively. In addition, the outcome in the assay with Mus musculus [9] and in the assay with Mus musculus [10] was Active.

On to `Clc1cnc2[nH]c(-c3ccccc3)c(C3=NCCN3)c2c1`, for which the Activity in assay [1] worked out at 18.2 pg/h; in assay [2], 25.5 pg/µg/h; in assay [3], 39.2 pg/h.

`Cc1sc2ncccc2c1C1=NCCN1`: the Activity was determined as 14.5 pg/h in assay [1], 18.9 pg/µg/h in assay [2] and 31.8 pg/h in assay [3].

As for `c1cnc2[nH]cc(C3=NCCN3)c2c1`, the Activity in assay [1] was found to be 12.1 pg/h; in assay [2], 14.1 pg/µg/h; in [3] it was 28 pg/h.

Take `Clc1cnc2sc(Cc3ccccc3)c(C3=NCCN3)c2c1`: the values for the Activity in assay [1], in assay [2] and in assay [3] were 13.9 pg/h, 18.2 pg/µg/h and 31.9 pg/h, respectively.

Consider `c1ccc(Cc2sc3ncccc3c2C2=NCCN2)cc1`, for which the values for the Activity in assay [1], in assay [2] and in [3] were 14.4 pg/h, 18.8 pg/µg/h and 31.6 pg/h, respectively.

Take `CCc1sc2ncc(Cl)cc2c1C1=NCCN1`: the Activity was determined as 18.5 pg/h in assay [1], 26.5 pg/µg/h in assay [2] and 39.8 pg/h in [3].
